Source: PubChem
Shown are actives, neighbours in structure and some others; about 2.3% of the full set was active somewhere.
TPT1 inh: blocks Candida albicans tRNA 2'-phosphotransferase | inhibition, % at 5 µM | 300,000 compounds, 0.81% hits | recombinant caTPT1, FP RNA substrate dephosphorylation;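 active = inhibition above the mean of all tested compounds plus 3 SD, set per screening campaign, cut at about 24% in these data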;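 also: plate controls were DMSO alone for no effect and ferristatin control at 100 nM for full effect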
Myeloid diff MLP: compounds promoting myeloid differentiation. calls only at 10 µM. ER-HoxA9 myeloid progenitors, lysozyme-GFP differentiation, flow cytometry. 360,000 compounds, 1% hits;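 active = normalized GFP-positive differentiation at or above the plate's own cutoff, the solvent-only control mean plus 3 SD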;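 also: cells exposed to compound for four days before flow analysis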
Rpn11 block: inhibitors of human proteasome Rpn11; O00487; human 26S proteasome, Ub4-pepOG fluorescence polarization; 20S core pre-blocked with epoxomicin; inhibition, % at 20 µM; 360,000 compounds, 0.59% hits;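 active = inhibition at 20 µM, scaled to each plate's controls, above about 33%, limit read from the data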
Target sequence (O00487 whole entry, looked up): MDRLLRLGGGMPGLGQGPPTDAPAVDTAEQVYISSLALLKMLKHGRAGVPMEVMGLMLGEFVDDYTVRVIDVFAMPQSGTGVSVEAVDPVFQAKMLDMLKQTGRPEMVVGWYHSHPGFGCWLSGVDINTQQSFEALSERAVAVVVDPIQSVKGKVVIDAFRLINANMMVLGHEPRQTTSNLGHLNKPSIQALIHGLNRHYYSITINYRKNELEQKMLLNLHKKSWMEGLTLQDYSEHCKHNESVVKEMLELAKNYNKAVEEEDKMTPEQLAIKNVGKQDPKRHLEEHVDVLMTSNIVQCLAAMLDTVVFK
CSN deneddyl inh: CSN deneddylation inhibition; Purified CSN, SCF-Nedd8-OG deneddylation, fluorescence polarization; Q92905; inhibition, % at 12.5 µM; 360,000 compounds, 0.38% hits;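 active = pattern-corrected inhibition above about 35%, with an unprinted fluorescence ratio check between 0.5 and 1.5, limit read from the data, passing the limit was not always enough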;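 also: 0% = enzyme with substrate and 100% = substrate without enzyme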
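Material: human Csn5 produced in HEK293T cells; Input: enzyme 0.24 nM; Reagent: SCFSkp2-Nedd8OG substrate at 10 nM final; Dosing: 12.5 µM compound; Incubation: 90 min reaction at room temperature; Detection: fluorescence polarization of the substrate; Evaluation: % inhibition of substrate cleavage by Csn5; Control set: substrate-only high control, full reaction low control.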
HNF4A DNA FP: change in binding of human HNF4 alpha to DNA | P41235 | HNF4a-FITC DNA binding, fluorescence polarization, 1 h | activity change, % at 10 µM | 360,000 compounds, 0.3% hits; in the data active = activity change above about 30%, passing the limit was not always enough
Myeloid diff: myeloid differentiation induction | 2,300 compounds, 2% hits | calls only | shares compounds with Myeloid diff MLP | ER-HoxA9 myeloid progenitors, GFP/Mac1 double-positive flow;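 active = share of green or green-and-red cells above 9 and 9% in run 1 or 4 and 3% in run 2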
GFP autofluor: flagged as fluorescent in myeloid differentiation counter-screen; shares compounds with Myeloid diff MLP; ER-HoxA9 myeloid progenitors, no estrogen, GFP autofluorescence flow cytometry; vehicle wells 0%, positive control 100%; fluorescence response, % (test concentration not listed); 2,300 compounds, 7.4% hits; AID 651707;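 active = over 5% cells positive for green fluorescent reporter, or over 2% positive for both it and APC stain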;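 also: range taken on the double positive population between DMSO and positive control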
The depositor's hits bear a star; i = inactive; ? = inconclusive; . = no result shown; + = active, no number.

SMILES | TPT1 inh | Myeloid diff MLP | Rpn11 block | CSN deneddyl inh | HNF4A DNA FP | Myeloid diff | GFP autofluor
Cc1ccc2c(c1)C1C=CCC1C(C(=O)O)N2 (stereo not drawn) | 14 | . | . | . | . | . | .
COc1ccc(CCn2c(C)cc(C(=O)CN3C(=O)C(=O)N(Cc4ccco4)C3=O)c2C)cc1 | . | + | -5 | 1 | -1 | i | 0
O=C(NCc1nnnn1-c1ccc(F)cc1)c1ccc([N+](=O)[O-])o1 | -2 | + | -1 | 24 | 2 | i | 4
CCc1c(C)nc(N2CCN(c3ccc(Cl)cc3)CC2)[nH]c1=O | 4 | i | -2 | 2 | -2 | . | .
CC(=O)NNC(=O)CCC(=O)Nc1ccccc1 | -5 | i | -4 | -1 | -3 | i | 86*
COc1cc(/C=C2\SC(=S)N(CCC(=O)N3CCN(C)CC3)C2=O)cc(OC)c1OC | 4 | + | 13 | 1 | 4 | i | 0
N#CCCN(C(=O)COC(=O)CNS(=O)(=O)c1ccc2ccccc2c1)c1ccccc1 | . | i | -5 | -1 | 0 | . | .
O=C(O)c1cccc(Nc2nc3ccccc3nc2NS(=O)(=O)c2ccc(F)cc2)c1 | . | i | 1 | -4 | 1 | . | .
COc1cc(C(=O)N2CCCC(c3nc(-c4cccs4)no3)C2)cc(OC)c1OC (stereo not drawn) | 1 | i | -8 | 0 | 1 | i | 1
O=C(COc1ccccc1Br)NCc1ccco1 | -3 | i | -4 | 3 | 6 | . | .
O=C(N/N=C/c1ccccc1)c1cccc2ccccc12 | -1 | i | -7 | 0 | -1 | . | .
Cc1oc(-c2ccccc2F)nc1CS(=O)(=O)CC(=O)NCCN(C)C1CCCCC1 | 1 | i | -9 | -2 | 0 | i | 0
COc1ccc(COc2ccsc2C(=O)Nc2ccc(Cl)cc2)cc1 | -1 | i | 6 | 5 | 6 | i | 0
CC(=O)c1c(C)[nH]c(C(=O)COC(=O)c2c(-c3ccccc3)noc2C)c1C | . | i | -1 | 2 | -1 | . | .
O=C1CCC(c2ccc3ccccc3c2)O1 (stereo not drawn) | . | i | 2 | 3 | -1 | i | 2
c1ccc(COc2cccc(-c3cc4nc(NCCN5CCOCC5)ccn4n3)c2)cc1 | . | + | 6 | 2 | 4 | i | 0
CCN(CC)CCNC(=O)c1ccc(NC(=O)/C=C/c2ccc3ccccc3n2)cc1 | . | + | 38 | 7 | 20 | i | 0
Cc1nc2ccccc2n1-c1ccccc1 | -1 | i | 4 | 1 | 0 | . | .
O=[N+]([O-])c1cc(Cl)cc(/C=N/NC(=S)Nc2ccc(S(=O)(=O)N3CCOCC3)cc2)c1O | 1 | i | 24 | 1 | 2 | . | .
Nc1c(C=C2C=CC(=O)C=C2)c(=O)nc2sc(CC(=O)N3CCCCC3)nn12 | -2 | i | 11 | 0 | -4 | . | .
Cc1ccc(C=C(C#N)C(=O)c2ccccc2)cc1 | . | i | 3 | 1 | 3 | . | .
Cc1cc(C(=O)COc2ccc(F)cc2Br)c(C)n1C1CC1 | . | i | -5 | 5 | -4 | i | 2
C[C@H](O)[C@@H]1CN2CCc3c([nH]c4ccccc34)[C@@H]2C[C@@H]1N(C)C(=S)Nc1ccc(C#N)cc1 | . | i | -6 | 2 | 2 | . | .
O=C1C=C(Nc2ccc(F)cc2)c2ccccc2C1=O | . | ? | 5 | 6 | 2 | . | .
COc1ccc(CCNS(=O)(=O)c2cccc(F)c2)cc1OC | 2 | i | -4 | -6 | -3 | i | 0
Cc1ccc(S(=O)(=O)Nc2ccccc2OC(C(=O)OC(C)(C)C)C(=O)OC(C)(C)C)cc1 | . | i | . | 2 | -3 | . | .
COc1cc(/C=C/C(=O)OC[C@H]2O[C@H](OC3(CO)OC(CO)C(O)C3O)[C@H](O)[C@@H](O)[C@@H]2O)ccc1O (stereo partly drawn) | . | i | -2 | 0 | 0 | i | 0
